From PubChem
Shown are actives, neighbours in structure and some others; about 4.5% of the full set was active somewhere.
TAAR1 ag = human TAAR1 agonism; activation, % at 3 µM; CHO RD-HGA16 TAAR1, Fluo-8 calcium fluorescence; vehicle wells 0%, saturating PEA agonist 100%; Q96RJ0; actives 0.99% (n = 360,000); AID 624467;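 active = activation above the mean activation of all test compounds in the run plus 3 SD, cut at about 38% in these data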
Target sequence (Q96RJ0 whole entry, looked up): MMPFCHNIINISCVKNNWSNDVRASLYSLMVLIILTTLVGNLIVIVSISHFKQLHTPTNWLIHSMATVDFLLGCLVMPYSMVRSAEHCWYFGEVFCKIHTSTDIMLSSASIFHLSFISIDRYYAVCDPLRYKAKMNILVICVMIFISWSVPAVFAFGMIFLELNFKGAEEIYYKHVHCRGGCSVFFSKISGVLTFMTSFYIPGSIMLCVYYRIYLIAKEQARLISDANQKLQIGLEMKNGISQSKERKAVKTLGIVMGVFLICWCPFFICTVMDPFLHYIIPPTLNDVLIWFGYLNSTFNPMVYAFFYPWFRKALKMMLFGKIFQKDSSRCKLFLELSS
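Assay system: CHO-derived RD-HGA16 cells with stable Gα16 and human TAAR1; timing: 17-24 h seeding, 75 min 37 °C dye, 30 min RT; read-out: % activation from peak over basal fluorescence ratio, DMSO-to-PEA scaled; measured by: kinetic Fluo-8 calcium fluorescence; benchmarks: low control DMSO, high control PEA (EC100); doses: 3 µM single concentration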
GPR7 antag = human neuropeptides B/W receptor 1 antagonism. P48145. GPR7-expressing cells, fluorescence antagonist assay. inhibition, % at 4.4 µM. actives 1.1% (n = 290,000); in the data active = inhibition above about 16%, passing the limit was not always enough;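 note: cells stimulated with the agonist NPW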
OX1R antag-1 = human HCRTR1 antagonism | O43613 | CHO/OX1R cells, Fluo-8 calcium fluorescence, orexin A | inhibition, % at 5 µM | actives 0.43% (n = 330,000) | AID 434989;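 active = inhibition above its plate's threshold, mean inhibition of all tested compounds on the plate plus 3 SD, cut at about 37% in these data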
TAAR1 antag = antagonists of human TAAR1; Q96RJ0; CHO RD-HGA16 TAAR1, Fluo-8 calcium fluorescence, antagonist; inhibition, % at 3 µM; actives 1.5% (n = 360,000);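 active = inhibition above a per-plate cutoff, the mean inhibition of test compounds on that plate plus 3 SD, cut at about 49% in these data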
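Test system: RD-HGA16 CHO cells with stable hTAAR1 and Gα16 / Probe or stimulus: EC80 β-phenethylamine stimulus / Times: seeding 17-24 h prior, 75-min 37 °C, 30-min RT dye loading / Detection: Fluo-8 calcium-sensitive fluorescence / Read-out basis: % inhibition scaled between DMSO and EC80 PEA controls / Repeats: singlicate, one well per test compound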
OX1R antag-2 = antagonists of human orexin 1 receptor (OX1R). O43613. OX1R-expressing cells, FRET antagonist read-out. actives 1.8% (n = 330,000). inhibition, % at 6.6 µM. AID 485270; in the data active = inhibition mostly above about 38%, no sharp cut-off; inactive = mostly below about 40%
CHO parental Ca = counter-screen: ATP calcium response change in parental CHO cells. parental CHO-K1, ATP-induced calcium, Fluo-8 fluorescence. inhibition, % at 5.6 µM. actives 0.63% (n = 330,000);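 active = inhibition above that plate's mean sample inhibition plus 3 SD, cut at about 26% in these data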
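Measured by: calcium-sensitive Fluo-8 fluorescence / Test system: CHO parental line / Controls: ATP-challenged DMSO wells low, unchallenged DMSO wells high / Measure: % inhibition / Compound: single nominal dose of 5.6 µM per compound / Replicates: single well per compound, no replicates / Reagent: ATP as calcium-mobilizing challenge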
Of the large screens only hits and unclear results are named; the others gave an inactive call.

CC(C)CC(N)c1csc(NC(=O)c2cc(C(C)(C)C)nn2Cc2ccccc2)n1 (configuration not stated)	none (no result: GPR7 antag, OX1R antag-1, OX1R antag-2, CHO parental Ca)
Cc1ccc(C)c(-c2cc(C(=O)NCc3cccs3)c3ccccc3n2)c1	TAAR1 antag 49
CCOC(=O)[C@]12CCCC=C1N(Cc1ccco1)C(=O)[C@H](CC(=O)N1CCCC1)C2	none (no result: GPR7 antag, OX1R antag-1, OX1R antag-2, CHO parental Ca)
CCOc1ccccc1NC(=O)c1cc(=O)[nH]c2ccc(S(=O)(=O)N3CCOCC3)cc12	none (no result: GPR7 antag)
CC(=O)OC[C@]1(OC(C)=O)C[C@@]23CC[C@H]4[C@@](C)(CCC[C@@]4(C)C(=O)O)[C@@H]2CC[C@@H]1C3	none
COC1C(C)=C(C)C(=O)N1Cc1ccc(F)cc1 (configuration not stated)	none
COc1cccc(CNC(=O)[C@H]2CCCN2C(=O)[C@H]2CCCN2C(=O)N2CCCCC2)c1	none (no result: GPR7 antag, OX1R antag-1, OX1R antag-2, CHO parental Ca)
Cc1ccc(F)c(S(=O)(=O)NC(=O)C2(C)CCN2C(=O)c2ccccc2)c1 (configuration not stated)	none (no result: GPR7 antag, OX1R antag-1, OX1R antag-2, CHO parental Ca)
N#CC(c1ccc(F)cc1)c1ccc(C(=O)c2ccc(F)cc2)cc1 (configuration not stated)	TAAR1 antag 56
Cc1cccc(C2(c3cccc(C)c3)CC2C(=O)Nc2ccc([N+](=O)[O-])cc2O)c1 (configuration not stated)	TAAR1 antag 58
O=C(O)COc1c(-c2ccco2)oc2ccccc2c1=O	none
CNC(=O)c1ccc(NC(=O)Cc2ccc(S(=O)(=O)N3CCOCC3)s2)cc1	none (no result: GPR7 antag)
Cc1cccc(NC(=O)CNC(=O)[C@H](CCc2ccccc2)NC(=O)[C@H]2O[C@@H](n3cnc4c(N)ncnc43)[C@H](O)[C@@H]2O)c1C	none (no result: GPR7 antag, OX1R antag-1, OX1R antag-2, CHO parental Ca)
CC(C)N1C(=O)CCC1C(=O)NCc1ccc(F)cc1Cl (configuration not stated)	none
CCSc1nnc([C@H](Cc2ccccc2)NC(=O)OC(C)(C)C)o1	none
CC(C)c1cc(C(=O)Nc2cc(Br)ccc2O)no1	CHO parental Ca 30
O=C(Nc1cc2c(cc1[N+](=O)[O-])OCCO2)c1cccnc1	OX1R antag-2 50.2 (no result: GPR7 antag)
O=C(OCCNc1nc(-c2ccccc2)nc2ccccc12)c1ccncc1	OX1R antag-2 57
COC(=O)c1ccc(-c2cccc(CN3CCN(c4ncc(Cc5ccccc5)cn4)CC3)c2)cc1	none (no result: GPR7 antag, OX1R antag-1, OX1R antag-2, CHO parental Ca)
Cc1nnc(Sc2cc(NCCO)c([N+](=O)[O-])c3nonc23)s1	none (no result: OX1R antag-1, OX1R antag-2, CHO parental Ca)
OCC1(CCCc2ccccc2)CCN(C2CCSCC2)CC1	none
Cc1ccc(S(=O)(=O)NC(=O)C2(C)CCN2C(=O)Cc2ccc(Cl)cc2Cl)nc1 (configuration not stated)	none (no result: GPR7 antag, OX1R antag-1, OX1R antag-2, CHO parental Ca)
O=[N+]([O-])c1ccc(SNc2ccccc2)c([N+](=O)[O-])c1	none (no result: GPR7 antag, OX1R antag-1, OX1R antag-2, CHO parental Ca)
Fc1ccc(CCNC(=S)Nc2ccc(F)c(Cl)c2)cc1	CHO parental Ca 31.9
COc1ccc(Cc2nnc(NC(=O)c3ccccc3[N+](=O)[O-])s2)cc1	none
O=C(NC1CCCC1)C(c1ccsc1)N(Cc1ccccc1)C(=O)Cc1cccs1 (configuration not stated)	TAAR1 antag 52
O=C(Cc1cccc2ccccc12)Nc1ccc(N2CCOCC2)cc1	TAAR1 ag 38.9
COc1cc(OC)cc(C(=O)Nc2ccc(C(=O)Nc3ccccc3OC)cc2)c1	TAAR1 antag 56 (no result: GPR7 antag)
CC(=O)OCCCNc1cc(SCc2ccco2)c2nonc2c1[N+](=O)[O-]	OX1R antag-2 73
Cc1ccc(NC(=O)c2cc(N3C(=O)C=CC3=O)ccc2N2CCOCC2)cc1Cl	TAAR1 antag 51.2
C=CCn1c2ccccc2c2nnc(SCCN3CCCCC3)nc21	none
COC(=O)/C(=C\c1ccc([N+](=O)[O-])o1)NC(=O)c1ccccc1	OX1R antag-2 69
CS(=O)(=O)c1ccc2nc(NC(=O)c3ccccc3Cl)sc2c1	none (no result: OX1R antag-1, OX1R antag-2, CHO parental Ca)
COc1ccc(NC(=O)COC(=O)CCNC(=O)c2ccco2)cc1Cl	TAAR1 ag 43 (no result: GPR7 antag)
COc1ccccc1NC(=O)Cc1csc(NC(=S)Nc2ccccc2)n1	none
Cn1c(SCc2cccc([N+](=O)[O-])c2)nc2ccccc2c1=O	OX1R antag-1 68, OX1R antag-2 54, CHO parental Ca 36 (no result: GPR7 antag)
CN(CCOc1ccc(Cl)c(Cl)c1)Cc1ccccc1	none
Cc1ccc(-c2nc3c(c(SCC(=O)N4CCOCC4)n2)Cc2c(CO)cnc(C)c2O3)cc1	OX1R antag-2 38.1
CC(C)Oc1ccc(S(=O)(=O)N2CCOCC2)cc1NC(=O)C1=COCCO1	none (no result: GPR7 antag)
